PubChem BioAssay
Results filed as inconclusive are left out.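 The calls were made as follows, unless noted: active = inhibition over a set limit, the all-compound mean plus 3 SD, in both replicate runs; inconclusive = over that limit in just one replicate run; inactive = at or under that limit in both runs.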

Key:
[1] = OD615 S. cerevisiae growth inhibition, permissive medium, pilot counter-assay, permissive growth control for S. cerevisiae lifespan shortening project (AID 705;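 active = growth inhibition above 25% in both replicates, a cutoff set 3 SD above the mean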); conditions: OD615, 24 h, at 10 µM, stronger effect = higher value
Procedure, shortened: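 System – S. cerevisiae with engineered DeaD lifespan system · Buffer or medium – SC raffinose/galactose permissive medium · Schedule – cells pre-grown 4 h, then 24 h compound exposure, 30 °C humidified · Technique – culture turbidity as optical density at 615 nm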

[2] = Restrictive medium S. cerevisiae growth inhibition, OD615, pilot screen of yeast lifespan reduction project, restrictive growth control (AID 706;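 active = growth inhibition above a set limit, 3 SD over mean compound inhibition, in both replicates, cut at about 43% in these data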;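 also: modified DeaD lifespan yeast strain shifted to restrictive glucose medium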); conditions: OD615, 48 h, at 10 µM, stronger effect = higher value
Procedure, shortened: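 Material: engineered S. cerevisiae DeaD strain / Medium: glucose-based CSMM-D restrictive medium / Compound: single dose of 10 µM compound final, 0.25% DMSO / Timing: 4 h pre-incubation, 48 h exposure at 30 °C / Technique: OD615 absorbance reading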

[3] = viability gain of MRP-1-high H69AR cells under doxorubicin, pilot screen, MRP-1 activator project, CellTiter-Glo, duplicate (AID 807;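 active = viability increase at or above a cutoff of the median across tested compounds plus 3 SD, cut at about 8.5% in these data, passing the limit was not always enough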;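 also: compound pretreatment 18-22 h then 72 h combined with doxorubicin; 0% = doxorubicin alone and 100% = vehicle without doxorubicin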); conditions: H69AR viability with doxorubicin, CellTiter-Glo luminescence; at 10 µM; stronger effect = higher value
[4] = growth suppression of beta-catenin knockout HCT116, pilot screen, human colon tumor cells (AID 823;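 active = cell viability at or below a set limit in both duplicate runs, the limit being the all-compound median minus 4 SD, cut at about 23% in these data, passing the limit was not always enough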;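 also: 0% = wells killed by 20 µM Hyamine and 100% = untreated DMSO cell wells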); conditions: CellTiter-Glo, 60 h, at 10 µM, stronger effect = lower value
[5] = growth suppression of PTEN-deleted HCT116, pilot screen, cell-based, HCT116 clonal line, CellTiter-Glo (AID 824;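 active = viability at or below 27.92% in each of two runs, the all-compound median minus 4 SD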;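 also: 0% = 20 µM Hyamine control and 100% = vehicle cell control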); conditions: 60 h, at 10 µM, stronger effect = lower value
[6] = inhibitors of the yeast RAM network, pilot screen, dse1pr::URA3 reporter, 5-FOA selection (AID 869);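 also: 0% = DMSO wells with no growth and 100% = 10 µM 1-NA-PP1 with full growth; RAM network block rescues cells from 5-FOA so hits raise OD615 growth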; conditions: S. cerevisiae dse1pr::URA3 5-FOA growth, OD615, 2 d; at 10 µM; stronger effect = higher value; strain carries analog-sensitive mutant Cbk1 kinase
[7] = RAM signaling pathway blockade in yeast – S. cerevisiae, Pdr1DBD-CYC8 efflux-inhibited sensitized strain, primary screen (AID 1298;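 active = RAM network inhibition above 8.4% in each of two replicates, 3 SD over the compound average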;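 also: 0% = DMSO untreated cells without growth and 100% = 10 µM 1-NA-PP1 full growth; higher means more yeast growth rescued from 5-FOA killing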); conditions: S. cerevisiae cbk1-as DSE1-URA3 strain, 5-FOA growth OD615, 2 d; at 50 µM; stronger effect = higher value

O=C(C1CC(c2ccc(F)cc2)=NO1)N1CCc2ccccc2C1 (stereo not drawn)
inactive: growth inhibition [1] 1.34% | growth inhibition [2] -7.89% | viability increase [3] 0.59% | viability [4] 101% | viability [5] 99.5% | inhibition [6] 1.91% | RAM network inhibition [7] 7.63%

Cn1c(=O)oc2cc(S(=O)(=O)N3CCC(C(=O)N4CC=C(c5ccccc5)CC4)CC3)ccc21
inactive: growth inhibition [1] -0.22% | growth inhibition [2] 4.63% | viability increase [3] 0.15% | viability [4] 98.9% | viability [5] 94.8% | inhibition [6] 0.01% | RAM network inhibition [7] 6.76%

N#Cc1cn(CC(=O)NCC2CCCO2)c2ccccc12 (stereo not drawn)
inactive: growth inhibition [1] 1.68% | growth inhibition [2] -3% | viability increase [3] -1.75% | viability [4] 93.1% | viability [5] 91.4% | inhibition [6] 1.1% | RAM network inhibition [7] 5.31%

CCOc1ccc(Cn2nnc(C(=O)NCc3ccccc3)c2N)cc1
inactive: growth inhibition [1] 2.25% | growth inhibition [2] 3.87% | viability increase [3] 2.17% | viability [4] 93.2% | viability [5] 85.5% | inhibition [6] 0.395% | RAM network inhibition [7] 3.74%

O=C(NC1CCCc2ccccc21)C1CCN(C(=O)c2sccc2-n2cccc2)CC1 (stereo not drawn)
inactive: growth inhibition [1] -5.99% | growth inhibition [2] -8.89% | viability increase [3] -4.24% | viability [4] 84.7% | viability [5] 78.7% | inhibition [6] -0.305% | RAM network inhibition [7] 4.28%

O=C1c2ccccc2-c2nc3ncnn3c(-c3ccccc3Cl)c21
inactive: growth inhibition [1] -6.53% | growth inhibition [2] -0.65% | viability increase [3] -3.38% | viability [4] 83.3% | viability [5] 76.9% | inhibition [6] 0.39% | RAM network inhibition [7] 0.58%

CCc1nc(SCC(=O)c2ccc(C)c(C)c2)n[nH]1
inactive: growth inhibition [1] -9.29% | growth inhibition [2] 4.11% | viability increase [3] 2.14% | viability [4] 102% | viability [5] 104% | inhibition [6] 0.56% | RAM network inhibition [7] 6.63%

CCSc1nnc(NC(=O)C(C)C)s1
inactive: growth inhibition [1] 3.02% | growth inhibition [2] -5.11% | viability increase [3] 1.51% | viability [4] 100% | viability [5] 109% | inhibition [6] 0.765% | RAM network inhibition [7] 0.89%

COc1ccc(C)cc1Nc1cc(C)nc2nc(C)nn12
inactive: growth inhibition [1] -8.41% | growth inhibition [2] 1.49% | viability increase [3] -4.98% | viability [4] 64.4% | viability [5] 57.3% | inhibition [6] 1.47% | RAM network inhibition [7] 0.57%

CCCOC(=O)c1ccc(NC(=O)C2C3C=CC(O3)C2C(=O)O)cc1 (stereo not drawn)
inactive: growth inhibition [1] -8.39% | growth inhibition [2] -22.8% | viability increase [3] -1.49% | viability [4] 101% | viability [5] 95.4% | inhibition [6] 1.27% | RAM network inhibition [7] 0.36%

CC(=O)C1C(c2ccc(O)cc2)NC(=O)NC1(O)C(F)(F)F (stereo not drawn)
inactive: growth inhibition [1] -15.9% | growth inhibition [2] -25.1% | viability increase [3] -1.41% | viability [4] 102% | viability [5] 98.7% | inhibition [6] 2.78% | RAM network inhibition [7] 4.56%

CN=C1SC(CC(=O)Nc2ccccc2F)C(=O)N1C (stereo not drawn)
inactive: growth inhibition [1] 0.635% | growth inhibition [2] 0.465% | viability increase [3] -0.48% | viability [4] 112% | viability [5] 98.9% | inhibition [6] 1.99% | RAM network inhibition [7] 1.28%

Cc1ccc(C)c(NC(=O)CSc2nc3c(c(=O)n2C)SC(C)C3)c1 (stereo not drawn)
inactive: growth inhibition [1] -3.99% | growth inhibition [2] -8.3% | viability increase [3] -3.24% | viability [4] 83.2% | viability [5] 90.8% | inhibition [6] 0.5% | RAM network inhibition [7] 3.86%

COc1ccc(OCC(=O)OCCN2C(=O)c3ccccc3C2=O)cc1
inactive: growth inhibition [1] 3.16% | growth inhibition [2] -3.81% | viability increase [3] -0.31% | viability [4] 101% | viability [5] 106% | inhibition [6] 0.97% | RAM network inhibition [7] 8.21%

COc1cc(OC)c(NC(=O)c2ccc(Br)o2)cc1Cl
inactive: growth inhibition [1] -8.78% | growth inhibition [2] 7.46% | viability increase [3] -7.05% | viability [4] 69.8% | viability [5] 70.6% | inhibition [6] 1.47% | RAM network inhibition [7] 10.5%

CN1CCN(c2ncnc3c2sc2nc(N4CCCC4)c4c(c23)CC(C)(C)OC4)CC1
inactive: growth inhibition [1] -21.2% | growth inhibition [2] -18.1% | viability increase [3] -3.25% | viability [4] 99.6% | viability [5] 97.1% | inhibition [6] 0.735% | RAM network inhibition [7] -0.84%

O=C(c1ccco1)N1CCN(c2nc3ccsc3c(=O)s2)CC1
inactive: growth inhibition [1] -0.135% | growth inhibition [2] 6.59% | viability increase [3] -3.19% | viability [4] 97.1% | viability [5] 94.3% | inhibition [6] 2.1% | RAM network inhibition [7] 5.38%

COc1ccc(OC)c(Nc2cc(C)nc3nc(C)nn23)c1
inactive: growth inhibition [1] 0.505% | growth inhibition [2] -0.375% | viability increase [3] -5.35% | viability [4] 65.5% | viability [5] 57.4% | inhibition [6] 1.67% | RAM network inhibition [7] 5.24%

Cc1ccc(CN2C(=O)/C(=C3\SC(N4CCOCC4)=NC3=O)c3cc(Br)ccc32)cc1
inactive: growth inhibition [1] -10.5% | growth inhibition [2] -12.1% | viability increase [3] -1.85% | viability [4] 76.7% | viability [5] 79.7% | inhibition [6] 0.615% | RAM network inhibition [7] 9.54%

COC(=O)c1ccc(NC(=O)c2cnc3scc(C)n3c2=O)cc1
inactive: growth inhibition [1] -9.29% | growth inhibition [2] -13.3% | viability increase [3] 1.67% | viability [4] 101% | viability [5] 95.8% | inhibition [6] 0.345% | RAM network inhibition [7] 2.36%

Cn1c(Cn2c(=O)sc3ccccc32)nnc1SCC(=O)Nc1ccccc1F
inactive: growth inhibition [1] -5.34% | growth inhibition [2] -10% | viability increase [3] -1.11% | viability [4] 104% | viability [5] 99.4% | inhibition [6] 1.62% | RAM network inhibition [7] 9.24%

CCOc1ccc(NC(=O)CSc2nnc(Cn3c(=O)sc4ccccc43)n2C)cc1
inactive: growth inhibition [1] -5.25% | growth inhibition [2] -0.055% | viability increase [3] -2.49% | viability [4] 98% | viability [5] 103% | inhibition [6] 0.83% | RAM network inhibition [7] 7.78%

Cc1ccccc1-n1c(=O)cc(N2CCCCCC2)[nH]c1=O
inactive: growth inhibition [1] -4.08% | growth inhibition [2] -0.93% | viability increase [3] -2.23% | viability [4] 99.9% | viability [5] 98.1% | inhibition [6] 2.07% | RAM network inhibition [7] 6.58%

N#Cc1nc(-c2ccccc2F)oc1NCCN1CCOCC1
inactive: growth inhibition [1] -19.2% | growth inhibition [2] -36.8% | viability increase [3] -1.89% | viability [4] 104% | viability [5] 95% | inhibition [6] 1.17% | RAM network inhibition [7] 0.32%
